We go through ten compounds from ChEMBL document CHEMBL2331456, “Isobutylhydroxyamides from the pericarp of Nepalese Zanthoxylum armatum inhibit NF1-defective tumor cell line growth” (J Nat Prod, 2013).

Activity calls are given as the source filed them. The rule behind the calls is not given here.

The nature of data set [1]: Growth inhibition of mouse Nf1-/-;Trp53-/- KR158 cells assessed as green luminescence at 2 ug/ml after 2 days. The data set is classed as functional. The settings on record: KR158, 48 h, read-out: GI. In short, it runs like this: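 KR158 Nf1−/−;Trp53−/− astrocytoma cells carry a human E2F1-promoter luciferase that gives green luminescence only in actively dividing cells. Cells were seeded at 1000 cells/well, and compounds were added after ≥4 h attachment. Green luminescence was read with ChromoGlo reagent after 2 d. Growth inhibition compares treated cells with vehicle-treated cells, both in growth media.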

The nature of data set [2]: Cytotoxicity against mouse Nf1-/-;Trp53-/- KR158 cells assessed as cell viability at 2 ug/ml after 2 days by red luminescence assay relative to control. Type of data set: cell-based. The following applies: read-out: Activity. In short, it runs like this:
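Nf1−/−;Trp53−/− KR158 mouse astrocytoma cells carry a CMV-promoter luciferase that gives red luminescence in all living cells. Cells were plated at 1000 cells/well and allowed to attach (≥4 h), then compounds were added. Luminescence was read with ChromoGlo reagent 2 d later. Loss of viability compares treated cells in growth media with […].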

In a further data set the test system is NCI60. As to the kind of experiment: Cytotoxicity against human NCI60 cells at 10 uM. Type of data set: functional, cell-based.

In the case of `C[C@H]1C=C[C@@H](/C=C/CC/C=C/C(=O)NCC(C)(C)O)OO1` [TIMURAMIDE B], the inhibition of growth at 2 µg/mL in data set [1] is 13%. The viability at 48 h, 2 ug/ml in data set [2] turned out to be 65%.
For `CC(=O)/C=C/C=C/C(O)CC/C=C/C(=O)NCC(C)(C)O` (stereo not drawn) the same measures were 52% and 75%.
For `C[C@H](O)[C@H](O)/C=C/C=C\CC/C=C/C(=O)NCC(C)(C)O`, in that order: 31% and 79%.
In the case of `CC(O)/C=C/C=C/C(O)CC/C=C/C(=O)NCC(C)(C)O` (stereo not drawn), in data set [1], the inhibition of growth at 2 µg/mL was 41%. Also, in data set [2], the viability at 48 h, 2 ug/ml came to 67%.
For `C/C=C/C=C/C=C/CC/C=C/C(=O)NCC(C)(C)O` the same measures were 65% and 56%.
Regarding `CC(C)(O)CNC(=O)/C=C/CCC(=O)O` [TIMURAMIDE D], the inhibition of growth at 2 µg/mL in data set [1] came to 42%. In addition, in data set [2], the viability at 48 h, 2 ug/ml amounted to 70%. Besides, the result with NCI60 was inactive.
For `C[C@@H](O)[C@H](O)/C=C/C=C\CC/C=C/C(=O)NCC(C)(C)O`, the inhibition of growth at 2 µg/mL in data set [1] came to 56%. Further, the viability at 48 h, 2 ug/ml in data set [2] was determined as 66%.
Regarding `C[C@H]1C=C[C@@H](/C=C\CC/C=C/C(=O)NCC(C)(C)O)OO1` [TIMURAMIDE A], the inhibition of growth at 2 µg/mL in data set [1] turned out to be 38%. For the same compound, in data set [2], the viability at 48 h, 2 ug/ml amounted to 97%. The result in the data set on NCI60 was inactive.
Consider `C/C=C/C=C/C=C\CC/C=C/C(=O)NCC(C)(C)O`, for which the inhibition of growth at 2 µg/mL in data set [1] came out at 53%. For the same compound, the viability at 48 h, 2 ug/ml in data set [2] came to 106%.
Take `CC(C)(O)CNC(=O)/C=C/CC/C=C\C=C\C(=O)O` [TIMURAMIDE C]: the inhibition of growth at 2 µg/mL in data set [1] turned out to be 47%. Moreover, the viability at 48 h, 2 ug/ml in data set [2] came out at 66%. In addition, the outcome in the data set on NCI60 was inactive.
